Results from ChEMBL document CHEMBL4346672, “Antimicrobial and KPC/AmpC inhibitory activity of functionalized benzosiloxaboroles” (Eur J Med Chem, 2019).
≈ marks a conversion by molar mass, not a printed value. Calls of active or inactive are those of the source. The rule behind the calls is not given here.

Tests used:
Enterococcus faecalis [1] = assay: Antibacterial activity against Enterococcus faecalis ATCC 29212 assessed as diameter of zone inhibition measured after 18 hrs by CLSI disc diffusion method; format: functional
Procedure, shortened: (§1)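 Disc diffusion on Mueller-Hinton II agar. Compounds dissolved in DMSO. Strains stored at -80 °C and subcultured twice on tryptic soy agar before testing. Inhibition zones read after 35 °C, 18 h.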

[2] = tested on: Bordetella bronchiseptica; assay: Antibacterial activity against Bordetella bronchiseptica ATCC 4617 measured after 18 hrs by CLSI broth dilution method; format: functional; details: ATCC 4617, 18 h
Procedure, shortened: (§2)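 Broth MIC in Mueller-Hinton II broth following CLSI, compounds dissolved in DMSO. Strains subcultured twice on tryptic soy agar before testing. Growth read after 35 °C, 18 h.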

[3] = tested on: Bordetella bronchiseptica; assay: Antibacterial activity against Bordetella bronchiseptica ATCC 4617 assessed as diameter of zone inhibition measured after 18 hrs by CLSI disc diffusion method; format: functional; procedure, shortened: as §1
Candida parapsilosis [4] = assay: Antifungal activity against Candida parapsilosis ATCC 22019 assessed as diameter of zone inhibition incubated for 24 hrs by CLSI disc diffusion method; format: functional
Procedure, shortened: (§3)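 Yeast disc diffusion on Mueller-Hinton agar supplemented with 2% glucose and 0.5 mg/L methylene blue. Compounds in DMSO. Yeasts subcultured on Sabouraud dextrose agar before testing. Zones read after 35 °C, 24 h.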

Saccharomyces cerevisiae [5] = assay: Antifungal activity against Saccharomyces cerevisiae ATCC 9763 diameter of zone inhibition incubated for 24 hrs by CLSI disc diffusion method; format: functional
Procedure, shortened: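 Disc-diffusion run on Mueller-Hinton II agar with 2% glucose and 0.5 mg/L methylene blue, using compounds in DMSO. Yeast was precultured on Sabouraud dextrose agar (24–48 h, 30 °C). Zones read after 24 h at 35 °C.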

Proteus mirabilis [6] = assay: Antibacterial activity against Proteus mirabilis ATCC 12453 measured after 18 hrs by CLSI broth dilution method; format: functional; details: ATCC 12453, 18 h; procedure, shortened: as §2
Candida parapsilosis [7] = assay: Antifungal activity against Candida parapsilosis ATCC 22019 assessed as decrease in fungal cell growth at 0.78 to 12.5 mg/L incubated for 24 hrs by CLSI broth dilution method; format: functional; details: Lodderomyces parapsilosis, ATCC 22019, 24 h
Procedure, shortened: (§4)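 Yeast broth dilution in RPMI 1640 with 2% glucose, compounds in DMSO. Yeasts pre-grown on Sabouraud dextrose agar. Growth read after 35 °C, 24 h.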

Candida albicans [8] = assay: Antifungal activity against Candida albicans ATCC 90028 assessed as diameter of zone inhibition incubated for 24 hrs by CLSI disc diffusion method; format: functional; procedure, shortened: as §3
Staphylococcus aureus [9] = assay: Antibacterial activity against Staphylococcus aureus ATCC 6538P measured after 18 hrs by CLSI broth dilution method; format: functional; procedure, shortened: as §2
[10] = tested on: Staphylococcus epidermidis; assay: Antibacterial activity against Staphylococcus epidermidis ATCC 12228 assessed as diameter of zone inhibition measured after 18 hrs by CLSI disc diffusion method; format: functional; procedure, shortened: as §1
Burkholderia cepacia = assay: Antibacterial activity against Burkholderia cepacia ATCC 25416 assessed as diameter of zone inhibition measured after 18 hrs by CLSI disc diffusion method; format: functional; procedure, shortened: as §1
Candida albicans [11] = assay: Antifungal activity against Candida albicans ATCC 90028 assessed as decrease in fungal cell growth at 0.78 to 12.5 mg/L incubated for 24 hrs by CLSI broth dilution method; format: functional; details: ATCC 90028, 24 h; procedure, shortened: as §4
[12] = tested on: Stenotrophomonas maltophilia; assay: Antibacterial activity against Stenotrophomonas maltophilia ATCC 13637 assessed as diameter of zone inhibition measured after 18 hrs by CLSI disc diffusion method; format: functional; procedure, shortened: as §1
Enterobacter cloacae [13] = assay: Antibacterial activity against Enterobacter cloacae DSM 6234 assessed as diameter of zone inhibition measured after 18 hrs by CLSI disc diffusion method; format: functional; procedure, shortened: as §1
Enterococcus faecalis [14] = assay: Antibacterial activity against Enterococcus faecalis ATCC 29212 measured after 18 hrs by CLSI broth dilution method; format: functional; details: ATCC 29212, 18 h; procedure, shortened: as §2
Serratia marcescens [15] = details: ATCC 13880
Acinetobacter baumannii [16] = assay: Antibacterial activity against Acinetobacter baumannii ATCC 19606 measured after 18 hrs by CLSI broth dilution method; format: functional; details: ATCC 19606, 18 h; procedure, shortened: as §2
Pichia kudriavzevii [17] = assay: Antifungal activity against Candida krusei ATCC 6258 assessed as diameter of zone inhibition incubated for 24 hrs by CLSI disc diffusion method; format: functional; procedure, shortened: as §3
Pichia kudriavzevii [18] = assay: Antifungal activity against Candida krusei ATCC 6258 assessed as decrease in fungal cell growth at 0.78 to 12.5 mg/L incubated for 24 hrs by CLSI broth dilution method; format: functional; details: ATCC 6258, 24 h; procedure, shortened: as §4
Serratia marcescens [19] = assay: Antibacterial activity against Serratia marcescens ATCC 13880 assessed as fold reduction of MIC in presence of efflux pump inhibitor PAbetaN incubated for 18 hrs by broth microdilution method; format: functional
Procedure, shortened: (§5)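 MICs determined with and without PAβN at 50 mg/L in Mueller-Hinton broth containing 1 mM MgSO₄. 2-fold serial dilutions per CLSI. Fold change taken from the paired MICs after 35 °C, 18 h.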

Staphylococcus aureus [20] = assay: Antibacterial activity against Staphylococcus aureus ATCC 6538P assessed as diameter of zone inhibition measured after 18 hrs by CLSI disc diffusion method; format: functional; procedure, shortened: as §1
[21] = Dissociation constant, pKa1 of compound in 0.1 M NaOH by potentiometric analysis; format: physicochemical
Klebsiella pneumoniae [22] = details: ATCC 13883
Saccharomyces cerevisiae [23] = assay: Antifungal activity against Saccharomyces cerevisiae ATCC 9763 assessed as decrease in fungal cell growth at 0.78 to 12.5 mg/L incubated for 24 hrs by CLSI broth dilution method; format: functional; details: ATCC 9763, 24 h
Procedure, shortened: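 Yeast strain subcultured on Sabouraud dextrose agar for 24–48 h at 30 °C before testing. Compounds dissolved in DMSO.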

[24] = tested on: Staphylococcus epidermidis; assay: Antibacterial activity against Staphylococcus epidermidis ATCC 12228 measured after 18 hrs by CLSI broth dilution method; format: functional; details: ATCC 12228, 18 h; procedure, shortened: as §2
Acinetobacter baumannii [25] = assay: Antibacterial activity against Acinetobacter baumannii ATCC 19606 assessed as fold reduction of MIC in presence of efflux pump inhibitor PAbetaN incubated for 18 hrs by broth microdilution method; format: functional; procedure, shortened: as §5
Enterobacter cloacae [26] = assay: Antibacterial activity against Enterobacter cloacae DSM 6234 measured after 18 hrs by CLSI broth dilution method; format: functional; details: DSM 6234, 18 h; procedure, shortened: as §2
Candida tropicalis [27] = assay: Antifungal activity against Candida tropicalis IBA 171 assessed as diameter of zone inhibition incubated for 24 hrs by CLSI disc diffusion method; format: functional; procedure, shortened: as §3
Klebsiella pneumoniae [28] = assay: Antibacterial activity against Klebsiella pneumoniae ATCC 13883 measured after 18 hrs by CLSI broth dilution method; format: functional; details: ATCC 13883, 18 h; procedure, shortened: as §2
Candida tropicalis [29] = assay: Antifungal activity against Candida tropicalis IBA 171 assessed as decrease in fungal cell growth at 0.78 to 12.5 mg/L incubated for 24 hrs by CLSI broth dilution method; format: functional; details: IBA 171, 24 h; procedure, shortened: as §4
Proteus mirabilis [30] = assay: Antibacterial activity against Proteus mirabilis ATCC 12453 assessed as diameter of zone inhibition measured after 18 hrs by CLSI disc diffusion method; format: functional; procedure, shortened: as §1
Escherichia coli = assay: Antibacterial activity against Escherichia coli ATCC 25922 measured after 18 hrs by CLSI broth dilution method; format: functional; details: ATCC 25922, 18 h; procedure, shortened: as §2
Pseudomonas aeruginosa = assay: Antibacterial activity against Pseudomonas aeruginosa ATCC 27853 assessed as diameter of zone inhibition measured after 18 hrs by CLSI disc diffusion method; format: functional, organism-based; procedure, shortened: as §1

In the case of C[Si]1(C)OB(O)c2ccc(C=O)c(F)c21, the “diameter of the inhibition zone (DIZ)” value (Enterococcus faecalis [1]) is reported as “inactive”, the MIC [2] is reported as greater than 400 µg/mL and the “diameter of the inhibition zone (DIZ)” value [3] is reported as “inactive”. For the same molecule, the “diameter of the inhibition zone (DIZ)” value (Candida parapsilosis [4]) was “inactive”, the “diameter of the inhibition zone (DIZ)” value (Saccharomyces cerevisiae [5]) was “inactive” and the MIC (Proteus mirabilis [6]) was greater than 400 µg/mL. The MIC (Candida parapsilosis [7]) was 400 µg/mL (≈ 1790 µM), the “diameter of the inhibition zone (DIZ)” value (Candida albicans [8]) was “inactive” and the MIC (Staphylococcus aureus [9]) was 25 µg/mL (≈ 112 µM). For the same molecule, the “diameter of the inhibition zone (DIZ)” value [10] was 27 mm, the “diameter of the inhibition zone (DIZ)” value (Burkholderia cepacia) was “inactive” and the MIC (Candida albicans [11]) was 400 µg/mL (≈ 1790 µM). The “diameter of the inhibition zone (DIZ)” value [12] was “inactive”, the “diameter of the inhibition zone (DIZ)” value (Enterobacter cloacae [13]) was “inactive” and the MIC (Enterococcus faecalis [14]) was 400 µg/mL (≈ 1790 µM). For the same molecule, the DIZ (Serratia marcescens [15]) was “inactive”, the MIC (Acinetobacter baumannii [16]) was greater than 400 µg/mL and the “diameter of the inhibition zone (DIZ)” value (Pichia kudriavzevii [17]) was “inactive”. For the same molecule, the MIC (Pichia kudriavzevii [18]) was greater than 400 µg/mL, the “fold change (FC)” value (Serratia marcescens [19]) was 16 and the “diameter of the inhibition zone (DIZ)” value (Staphylococcus aureus [20]) was 21 mm. The pKa [21] was 5.4, the DIZ (Klebsiella pneumoniae [22]) was “inactive” and the MIC (Saccharomyces cerevisiae [23]) was greater than 400 µg/mL. The MIC [24] was 50 µg/mL (≈ 223 µM), the “fold change (FC)” value (Acinetobacter baumannii [25]) was 4 and the MIC (Enterobacter cloacae [26]) was greater than 400 µg/mL. The “diameter of the inhibition zone (DIZ)” value (Candida tropicalis [27]) was “inactive”, the MIC (Klebsiella pneumoniae [28]) was greater than 400 µg/mL and the MIC (Candida tropicalis [29]) was 200 µg/mL (≈ 893 µM). The “diameter of the inhibition zone (DIZ)” value (Proteus mirabilis [30]) was “inactive”, the MIC (Escherichia coli) was greater than 400 µg/mL and the “diameter of the inhibition zone (DIZ)” value (Pseudomonas aeruginosa) was “inactive”.

With C[Si]1(C)OB(O)c2ccc(B(O)O)cc21 the “diameter of the inhibition zone (DIZ)” value (Enterococcus faecalis [1]) was “inactive”, the MIC [2] was greater than 400 µg/mL and the “diameter of the inhibition zone (DIZ)” value [3] was “inactive”. For the same molecule, the “diameter of the inhibition zone (DIZ)” value (Candida parapsilosis [4]) was “inactive”, the “diameter of the inhibition zone (DIZ)” value (Saccharomyces cerevisiae [5]) was “inactive” and the MIC (Proteus mirabilis [6]) was greater than 400 µg/mL. The MIC (Candida parapsilosis [7]) was 200 µg/mL (≈ 901 µM), the “diameter of the inhibition zone (DIZ)” value (Candida albicans [8]) was “inactive” and the MIC (Staphylococcus aureus [9]) was 200 µg/mL (≈ 901 µM). For the same molecule, the “diameter of the inhibition zone (DIZ)” value [10] was 32 mm, the “diameter of the inhibition zone (DIZ)” value (Burkholderia cepacia) was “inactive” and the MIC (Candida albicans [11]) was 400 µg/mL (≈ 1800 µM). For the same molecule, the “diameter of the inhibition zone (DIZ)” value [12] was 12 mm, the “diameter of the inhibition zone (DIZ)” value (Enterobacter cloacae [13]) was “inactive” and the MIC (Enterococcus faecalis [14]) was 200 µg/mL (≈ 901 µM). For the same molecule, the DIZ (Serratia marcescens [15]) was “inactive”, the MIC (Acinetobacter baumannii [16]) was greater than 400 µg/mL and the “diameter of the inhibition zone (DIZ)” value (Pichia kudriavzevii [17]) was “inactive”. For the same molecule, the MIC (Pichia kudriavzevii [18]) was 400 µg/mL (≈ 1800 µM), the “fold change (FC)” value (Serratia marcescens [19]) was 2 and the “diameter of the inhibition zone (DIZ)” value (Staphylococcus aureus [20]) was 14 mm. For the same molecule, the pKa [21] was 7.7, the DIZ (Klebsiella pneumoniae [22]) was “inactive” and the MIC (Saccharomyces cerevisiae [23]) was 100 µg/mL (≈ 451 µM). For the same molecule, the MIC [24] was 50 µg/mL (≈ 225 µM), the “fold change (FC)” value (Acinetobacter baumannii [25]) was 2 and the MIC (Enterobacter cloacae [26]) was greater than 400 µg/mL. For the same molecule, the “diameter of the inhibition zone (DIZ)” value (Candida tropicalis [27]) was “inactive”, the MIC (Klebsiella pneumoniae [28]) was greater than 400 µg/mL and the MIC (Candida tropicalis [29]) was 200 µg/mL (≈ 901 µM). The “diameter of the inhibition zone (DIZ)” value (Proteus mirabilis [30]) was “inactive”, the MIC (Escherichia coli) was greater than 400 µg/mL and the “diameter of the inhibition zone (DIZ)” value (Pseudomonas aeruginosa) was “inactive”.
